Laboratory results as given in ChEMBL document CHEMBL3392961, “Synthesis and in vitro characterization of cinnoline and benzimidazole analogues as phosphodiesterase 10A inhibitors” (Bioorg Med Chem Lett, 2015).

Assays:
[1] = target: cAMP and cAMP-inhibited cGMP 3',5'-cyclic phosphodiesterase 10A (Homo sapiens, UniProt Q9Y233); experiment: Inhibition of human recombinant PDE10A catalytic domain pre-incubated for 5 mins before [3H]cAMP substrate addition and measured 20 mins post substrate addition by scintillation proximity assay
[2] = target: 3',5'-cyclic-AMP phosphodiesterase 4A (Homo sapiens, UniProt P27815); experiment: Inhibition of human recombinant PDE4A pre-incubated for 5 mins before [3H]cAMP substrate addition and measured 20 mins post substrate addition by scintillation proximity assay
Summary of the method: (§1)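 Scintillation proximity assay on a fixed amount of recombinant human PDE enzyme, run across varying inhibitor concentrations. The tritiated cyclic nucleotide substrate was used at 1/3 of Km. Background was subtracted, counts were plotted against inhibitor concentration, and IC50 was fitted by non-linear regression. Values are mean ± SD from at least three experiments.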

[3] = target: 3',5'-cyclic-AMP phosphodiesterase 4B (Homo sapiens, UniProt Q07343); experiment: Inhibition of human recombinant PDE4B pre-incubated for 5 mins before [3H]cAMP substrate addition and measured 20 mins post substrate addition by scintillation proximity assay; summary of the method: as §1
[4] = target: cGMP-inhibited 3',5'-cyclic phosphodiesterase 3A (Homo sapiens, UniProt Q14432); experiment: Inhibition of human recombinant PDE3A pre-incubated for 5 mins before [3H]cAMP substrate addition and measured 20 mins post substrate addition by scintillation proximity assay; summary of the method: as §1
[5] = target: cGMP-inhibited 3',5'-cyclic phosphodiesterase 3B (Homo sapiens, UniProt Q13370); experiment: Inhibition of human recombinant PDE3B pre-incubated for 5 mins before [3H]cAMP substrate addition and measured 20 mins post substrate addition by scintillation proximity assay; summary of the method: as §1
cGMP-inhibited 3',5'-cyclic phosphodiesterase 3B, sequence (Q13370 whole entry): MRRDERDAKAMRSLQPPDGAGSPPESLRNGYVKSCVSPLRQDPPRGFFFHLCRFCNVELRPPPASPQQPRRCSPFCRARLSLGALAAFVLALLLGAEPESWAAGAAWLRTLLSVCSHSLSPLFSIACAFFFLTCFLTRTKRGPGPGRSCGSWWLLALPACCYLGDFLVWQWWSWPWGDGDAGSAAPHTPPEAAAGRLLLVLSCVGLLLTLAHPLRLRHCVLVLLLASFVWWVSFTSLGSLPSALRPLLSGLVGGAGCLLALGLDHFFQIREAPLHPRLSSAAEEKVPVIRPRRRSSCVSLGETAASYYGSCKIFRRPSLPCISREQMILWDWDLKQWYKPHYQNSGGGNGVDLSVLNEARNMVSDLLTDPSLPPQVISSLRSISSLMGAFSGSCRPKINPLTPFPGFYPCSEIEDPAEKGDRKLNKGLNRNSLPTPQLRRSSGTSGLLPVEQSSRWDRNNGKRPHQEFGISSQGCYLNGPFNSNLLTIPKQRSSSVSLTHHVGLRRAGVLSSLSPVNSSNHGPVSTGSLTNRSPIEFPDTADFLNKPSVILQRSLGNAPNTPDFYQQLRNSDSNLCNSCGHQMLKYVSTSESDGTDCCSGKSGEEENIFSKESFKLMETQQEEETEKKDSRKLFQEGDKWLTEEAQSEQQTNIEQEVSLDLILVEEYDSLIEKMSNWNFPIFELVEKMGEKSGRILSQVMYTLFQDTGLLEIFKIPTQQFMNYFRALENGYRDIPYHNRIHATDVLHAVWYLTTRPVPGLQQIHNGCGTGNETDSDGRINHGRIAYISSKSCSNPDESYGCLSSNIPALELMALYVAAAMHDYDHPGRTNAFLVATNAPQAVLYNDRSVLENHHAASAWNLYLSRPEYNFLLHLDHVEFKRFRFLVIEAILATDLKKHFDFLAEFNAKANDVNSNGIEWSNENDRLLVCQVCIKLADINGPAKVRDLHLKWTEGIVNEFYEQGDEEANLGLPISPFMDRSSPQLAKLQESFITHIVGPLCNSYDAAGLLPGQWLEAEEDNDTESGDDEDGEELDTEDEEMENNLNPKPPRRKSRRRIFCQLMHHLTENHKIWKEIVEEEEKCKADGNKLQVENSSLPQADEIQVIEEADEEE

3',5'-cyclic-AMP phosphodiesterase 4A, sequence (P27815 whole entry): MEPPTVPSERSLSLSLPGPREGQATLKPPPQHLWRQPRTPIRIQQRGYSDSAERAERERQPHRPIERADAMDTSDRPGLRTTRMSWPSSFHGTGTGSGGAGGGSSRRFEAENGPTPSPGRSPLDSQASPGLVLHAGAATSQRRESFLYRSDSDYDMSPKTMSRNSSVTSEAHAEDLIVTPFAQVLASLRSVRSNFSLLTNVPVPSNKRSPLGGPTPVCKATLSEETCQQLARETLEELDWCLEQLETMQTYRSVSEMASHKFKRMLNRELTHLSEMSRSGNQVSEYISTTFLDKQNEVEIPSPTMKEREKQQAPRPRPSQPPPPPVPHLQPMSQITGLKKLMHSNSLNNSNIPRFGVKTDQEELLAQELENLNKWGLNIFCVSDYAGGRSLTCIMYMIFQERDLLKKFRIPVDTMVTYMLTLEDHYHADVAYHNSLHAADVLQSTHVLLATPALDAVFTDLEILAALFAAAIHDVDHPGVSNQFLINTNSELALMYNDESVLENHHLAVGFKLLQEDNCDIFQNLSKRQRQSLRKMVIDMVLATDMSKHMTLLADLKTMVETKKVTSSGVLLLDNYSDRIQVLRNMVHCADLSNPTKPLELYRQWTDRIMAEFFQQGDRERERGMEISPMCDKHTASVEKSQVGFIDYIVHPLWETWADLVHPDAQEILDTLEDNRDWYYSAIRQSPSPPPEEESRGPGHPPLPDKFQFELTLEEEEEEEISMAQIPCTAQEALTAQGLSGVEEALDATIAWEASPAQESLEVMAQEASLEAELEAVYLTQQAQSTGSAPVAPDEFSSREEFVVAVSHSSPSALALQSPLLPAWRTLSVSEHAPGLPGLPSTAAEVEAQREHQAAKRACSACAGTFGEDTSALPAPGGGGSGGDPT
3',5'-cyclic-AMP phosphodiesterase 4B, sequence (Q07343 whole entry): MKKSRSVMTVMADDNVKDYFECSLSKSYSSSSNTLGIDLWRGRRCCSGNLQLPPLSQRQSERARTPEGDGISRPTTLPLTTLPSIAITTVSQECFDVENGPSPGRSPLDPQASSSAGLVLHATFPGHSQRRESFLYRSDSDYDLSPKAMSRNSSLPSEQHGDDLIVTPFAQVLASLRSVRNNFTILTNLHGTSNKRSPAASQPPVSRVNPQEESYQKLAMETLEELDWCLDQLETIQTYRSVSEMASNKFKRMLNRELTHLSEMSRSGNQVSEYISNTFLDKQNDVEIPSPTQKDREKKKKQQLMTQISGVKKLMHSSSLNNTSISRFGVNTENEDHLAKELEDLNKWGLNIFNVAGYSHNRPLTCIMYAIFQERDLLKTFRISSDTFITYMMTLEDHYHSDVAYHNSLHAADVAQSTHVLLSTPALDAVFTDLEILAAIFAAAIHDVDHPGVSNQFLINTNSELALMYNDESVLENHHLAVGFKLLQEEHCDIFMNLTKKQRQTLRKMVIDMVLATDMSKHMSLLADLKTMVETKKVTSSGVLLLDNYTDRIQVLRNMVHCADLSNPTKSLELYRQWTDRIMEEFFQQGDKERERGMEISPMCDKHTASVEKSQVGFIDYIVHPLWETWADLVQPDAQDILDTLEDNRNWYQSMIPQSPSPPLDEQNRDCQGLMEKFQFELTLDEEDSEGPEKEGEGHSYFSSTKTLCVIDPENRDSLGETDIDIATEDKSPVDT
cAMP and cAMP-inhibited cGMP 3',5'-cyclic phosphodiesterase 10A, sequence (Q9Y233 whole entry, the tested form may be a part): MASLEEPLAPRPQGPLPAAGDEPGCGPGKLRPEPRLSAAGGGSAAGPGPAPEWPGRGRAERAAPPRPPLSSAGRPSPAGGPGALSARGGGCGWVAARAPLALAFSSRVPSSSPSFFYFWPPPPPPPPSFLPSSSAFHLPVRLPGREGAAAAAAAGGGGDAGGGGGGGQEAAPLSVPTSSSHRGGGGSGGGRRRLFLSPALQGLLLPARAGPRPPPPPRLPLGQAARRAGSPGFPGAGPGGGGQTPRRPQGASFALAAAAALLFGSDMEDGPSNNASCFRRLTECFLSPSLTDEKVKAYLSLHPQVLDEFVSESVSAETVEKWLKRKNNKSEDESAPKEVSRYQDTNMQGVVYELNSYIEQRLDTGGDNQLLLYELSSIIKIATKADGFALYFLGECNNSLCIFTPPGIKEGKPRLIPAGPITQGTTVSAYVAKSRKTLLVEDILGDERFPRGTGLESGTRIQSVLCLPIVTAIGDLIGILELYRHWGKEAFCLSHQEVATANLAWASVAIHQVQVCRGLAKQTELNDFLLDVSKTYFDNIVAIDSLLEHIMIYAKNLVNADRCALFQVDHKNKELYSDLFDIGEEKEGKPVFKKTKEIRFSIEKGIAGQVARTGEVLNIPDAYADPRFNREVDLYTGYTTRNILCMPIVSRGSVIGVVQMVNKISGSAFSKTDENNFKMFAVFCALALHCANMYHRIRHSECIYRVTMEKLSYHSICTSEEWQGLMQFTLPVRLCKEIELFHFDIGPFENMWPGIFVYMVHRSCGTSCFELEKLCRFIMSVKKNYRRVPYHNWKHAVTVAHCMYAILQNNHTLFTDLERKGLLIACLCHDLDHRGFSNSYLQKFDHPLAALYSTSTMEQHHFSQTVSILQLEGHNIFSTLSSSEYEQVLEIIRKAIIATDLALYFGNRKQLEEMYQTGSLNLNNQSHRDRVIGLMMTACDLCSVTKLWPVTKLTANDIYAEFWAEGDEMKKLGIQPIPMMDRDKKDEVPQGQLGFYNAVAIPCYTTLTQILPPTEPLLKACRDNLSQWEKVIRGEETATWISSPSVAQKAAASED
cGMP-inhibited 3',5'-cyclic phosphodiesterase 3A, sequence (Q14432 whole entry): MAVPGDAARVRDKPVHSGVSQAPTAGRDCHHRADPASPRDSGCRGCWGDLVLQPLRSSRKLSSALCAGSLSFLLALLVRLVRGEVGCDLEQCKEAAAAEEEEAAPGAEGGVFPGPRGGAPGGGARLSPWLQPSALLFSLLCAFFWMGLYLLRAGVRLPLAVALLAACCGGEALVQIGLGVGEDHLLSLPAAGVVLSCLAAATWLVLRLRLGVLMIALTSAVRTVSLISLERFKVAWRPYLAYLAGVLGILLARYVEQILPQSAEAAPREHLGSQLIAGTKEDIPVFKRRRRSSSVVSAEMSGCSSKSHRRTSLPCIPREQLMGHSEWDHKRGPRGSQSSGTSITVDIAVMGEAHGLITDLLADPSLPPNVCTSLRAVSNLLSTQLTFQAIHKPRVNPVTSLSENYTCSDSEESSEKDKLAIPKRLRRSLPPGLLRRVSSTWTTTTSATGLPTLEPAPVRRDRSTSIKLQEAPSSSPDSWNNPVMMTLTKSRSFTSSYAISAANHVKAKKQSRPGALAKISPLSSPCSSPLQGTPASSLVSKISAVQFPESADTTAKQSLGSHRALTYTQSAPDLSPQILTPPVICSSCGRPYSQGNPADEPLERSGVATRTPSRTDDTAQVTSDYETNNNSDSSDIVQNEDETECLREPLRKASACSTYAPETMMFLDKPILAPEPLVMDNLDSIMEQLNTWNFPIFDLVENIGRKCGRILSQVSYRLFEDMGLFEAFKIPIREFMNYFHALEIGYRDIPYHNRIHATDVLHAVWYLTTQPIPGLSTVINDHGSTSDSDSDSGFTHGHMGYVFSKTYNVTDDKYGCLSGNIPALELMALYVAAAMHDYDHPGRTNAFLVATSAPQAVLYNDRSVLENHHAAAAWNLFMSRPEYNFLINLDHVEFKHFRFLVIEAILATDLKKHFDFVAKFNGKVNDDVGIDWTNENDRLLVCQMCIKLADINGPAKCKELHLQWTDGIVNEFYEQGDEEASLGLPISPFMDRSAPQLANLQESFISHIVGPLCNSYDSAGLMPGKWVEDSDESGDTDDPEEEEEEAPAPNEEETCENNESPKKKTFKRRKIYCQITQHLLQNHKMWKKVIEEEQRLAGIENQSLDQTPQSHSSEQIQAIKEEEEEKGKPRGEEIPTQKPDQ

Compound	IC50 ([1]; read-out: IC50) [µM]	further results
Cc1cc(-c2cnnc3ccccc23)cnc1N1CCC(O)(c2ccc(F)nc2)CC1	–	IC50 [1]: Not Active
COc1cc2c(-c3ccc(N4CCC(O)(c5cccnc5)CC4)nc3)cnnc2cc1OCc1ccccc1	1.55	–
COc1cc2c(-c3ccc(N4CCC(O)(c5cccnc5)CC4)nc3)cnnc2cc1O	6.62	–
Cc1cc(-c2cnnc3cc4c(cc23)OCO4)cnc1N1CCC(O)(c2ccc(F)nc2)CC1	–	IC50 [1]: Not Active
COc1cc2nncc(-c3cnc(N4CCC(O)(c5ccc(Cl)nc5)CC4)c(C)c3)c2cc1OC	0.0098	–
COc1cc2c(-c3cnc(N4CCC(O)(c5ccc(F)nc5)CC4)c(C)c3)cnnc2cc1OCc1ccccc1	0.35	–
COc1cc2c(-c3cnc(N4CCC(O)(c5ccc(F)nc5)CC4)c(C)c3)cnnc2cc1OCc1ccc2ccccc2n1	0.518	–
COc1cc2c(-c3cnc(N4CCC(O)(c5ccc(F)nc5)CC4)c(C)c3)cnnc2cc1OCCCF	0.0793	–
COc1ccc(-c2cccnc2Oc2ccc(C(=O)c3nc4ccccc4n3C)cc2)cc1	0.008	–
Cn1c(C(=O)c2ccc(Oc3ncccc3C(=O)c3ccccc3)cc2)nc2ccccc21	–	IC50 [1]: Not Active
COc1ccc(C(=O)c2cccnc2Oc2ccc(C(=O)c3nc4ccccc4n3C)cc2)cc1	–	IC50 [1]: Not Active

The next lines start with results.

IC50 ([1]; read-out: IC50) [µM]	Compound	further results
0.0184	COc1cc2nncc(-c3ccc(N4CCC(C)(O)CC4)nc3)c2cc1OC	–
4.25	COc1cc2c(-c3ccc(N4CCC(C)(O)CC4)nc3)cnnc2cc1OCc1ccccc1	–
0.014	COc1cc2nncc(-c3ccc(N4CCC(O)(c5cccnc5)CC4)nc3)c2cc1OC	–
10.8	COc1cc2c(-c3ccc(N4CCC(C)(O)CC4)nc3)cnnc2cc1O	–
0.00152	COc1cc2nncc(-c3cnc(N4CCC(O)(c5cccnc5)CC4)c(C)c3)c2cc1OC	IC50 [2]: 7.83 µM; IC50 [3]: 8.73 µM; IC50 [4]: 3.07 µM; IC50 [5]: 4.11 µM
0.00286	COc1cc2nncc(-c3cnc(N4CCC(O)(c5ccc(F)nc5)CC4)c(C)c3)c2cc1OC	IC50 [2]: 25.4 µM; IC50 [3]: 30.6 µM; IC50 [4]: 3.7 µM; IC50 [5]: 6.54 µM
0.00552	COc1cc2nncc(-c3cnc(N4CCC(O)(c5cccnc5)CC4)c(Cl)c3)c2cc1OC	–
0.0186	Cn1c(C(=O)c2ccc(Oc3ncccc3-c3ccccc3)cc2)nc2ccccc21	–
0.00373	Cn1c(C(=O)c2ccc(Oc3ncccc3-c3cccnc3)cc2)nc2ccccc21	IC50 [2]: 40.3 µM; IC50 [3]: 25.9 µM; IC50 [4]: 167 µM; IC50 [5]: 234 µM
> 1.9	CC(=O)N1CCC(C(=O)c2cccnc2Oc2ccc(C(=O)c3nc4ccccc4n3C)cc2)CC1	–
